In ChEMBL document CHEMBL3822443, “Looking for new antiplasmodial quinazolines: DMAP-catalyzed synthesis of 4-benzyloxy- and 4-aryloxy-2-trichloromethylquinazolines and their in vitro evaluation toward Plasmodium falciparum” (Eur J Med Chem, 2016):

Tests used:
[1] = Selectivity index, ratio of CC50 for human HepG2 cells to IC50 for chloroquine/purimethamine/proguanil-resistant Plasmodium falciparum K1; type: functional
Method in brief: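 SI = CC50/IC50 (K1). […] MTT at 0.5 mg/mL was added for 2 h, and absorbance read at 570 nm against 630 nm reference. Viability was taken as % of control, and CC50 is the mean of three independent experiments.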

[2] = Solubility of compound in RPMI1640 culture medium containing 25mM HEPES, 25 mM NaHCO3 and 10% A+ human serum; type: physicochemical
[3] = Cytotoxicity against human HepG2 cells measured after 72 hrs by MTT assay; type: cell-based
Method in brief: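 Cells seeded at 5.10³ per well in complete medium at 37 °C, humidified 6% CO₂, and left 24 h. Compound was added in DMSO (final under 0.5% v/v) over a range of concentrations for 72 h at 37 °C, in triplicate. Wells were checked under the microscope for precipitate. MTT (0.5 mg/mL in FCS-free medium) was added for 2 h, then A570 read with a 630 nm reference. Viability was taken as % of control, CC50 from dose–response, mean of three independent experiments.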

Plasmodium falciparum = experiment: Antiplasmodial activity against chloroquine/purimethamine/proguanil-resistant Plasmodium falciparum K1 infected in human A+ erythrocytes assessed as reduction in parasitaemia measured after 72 hrs by SYBR Green I fluorescence-based assay; type: functional, organism-based; conditions: K1, 72 h

| Structure (SMILES) | Ratio CC50/IC50 [1] | solubility [2] | CC50 at 72 h [3] [µM] | IC50 (Plasmodium falciparum) [µM] |
| --- | --- | --- | --- | --- |
| COc1cccc(Oc2nc(C(Cl)(Cl)Cl)nc3ccccc23)c1 | 0.3 | soluble | 0.5 |  |
| Clc1ccc(Oc2nc(C(Cl)(Cl)Cl)nc3ccccc23)c(Cl)c1 | 18.4 | soluble | 22.1 | 1.2 |
| CC(=O)c1ccccc1Oc1nc(C(Cl)(Cl)Cl)nc2ccccc12 | 26.7 | soluble | 40 | 1.5 |
| Cc1cc(Oc2nc(C(Cl)(Cl)Cl)nc3ccccc23)ccc1Cl | 5.9 | soluble | 5.3 | 0.9 |
| COc1ccc(COc2nc(C(Cl)(Cl)Cl)nc3ccccc23)cc1OC | 30.6 | soluble | 118 | 3.9 |
| ClC(Cl)(Cl)c1nc(Oc2c(Br)cc(Br)c3cccnc23)c2ccccc2n1 | <0.5 | soluble | 4.9 | > 10 |
| Cc1ccc(COc2nc(C(Cl)(Cl)Cl)nc3ccccc23)cc1 | 12.7 | soluble | 50.9 | 4 |
| ClC(Cl)(Cl)c1nc(Oc2cccc(Br)c2)c2ccccc2n1 | 16 | soluble | 36.7 | 2.3 |
| ClC(Cl)(Cl)c1nc(OCc2cccc(OCc3ccccc3)c2)c2ccccc2n1 | 16.4 | soluble | 62.5 | 3.8 |
| ClC(Cl)(Cl)c1nc(Oc2ccccc2Br)c2ccccc2n1 | 13.8 | soluble | 26.2 | 1.9 |
| Clc1ccc(COc2nc(C(Cl)(Cl)Cl)nc3ccccc23)cc1 | 13.4 | soluble | 33.4 | 2.5 |
| Cc1occc(=O)c1Oc1nc(C(Cl)(Cl)Cl)nc2ccccc12 | <6.3 | soluble | 62.7 | > 10 |
| CC(=O)c1ccccc1Oc1nc(C)nc2ccccc12 |  | soluble |  | > 15 |
| N#Cc1ccc(Oc2nc(C(Cl)(Cl)Cl)nc3ccccc23)cc1 | >5 | Insoluble | > 8 | 1.6 |
| FC(F)(F)c1ccc(COc2nc(C(Cl)(Cl)Cl)nc3ccccc23)cc1 | 9.9 | soluble | 27.8 | 2.8 |
| O=[N+]([O-])c1ccc(COc2nc(C(Cl)(Cl)Cl)nc3ccccc23)cc1 | 19.4 | soluble | 34.9 | 1.8 |
| COc1ccc(COc2nc(C(Cl)(Cl)Cl)nc3ccccc23)cc1 | <9 | soluble | 90.3 | > 10 |
| O=c1cc(Oc2nc(C(Cl)(Cl)Cl)nc3ccccc23)c2ccccc2o1 | <5.9 | soluble | 59 | > 10 |
| ClC(Cl)(Cl)c1nc(Oc2ccc3ccccc3n2)c2ccccc2n1 | <3 | soluble | 30.3 | > 10 |

| Structure (SMILES) | Ratio CC50/IC50 [1] | solubility [2] | CC50 at 72 h [3] [µM] | IC50 (Plasmodium falciparum) [µM] |
| --- | --- | --- | --- | --- |
| CC(C)c1ccc(COc2nc(C(Cl)(Cl)Cl)nc3ccccc23)cc1 | <3.3 | soluble | 33.3 | > 10 |
| O=Cc1ccccc1Oc1nc(C(Cl)(Cl)Cl)nc2ccccc12 | 7.5 | soluble | 75 | 10 |
| CC(=O)c1cccc(Oc2nc(C(Cl)(Cl)Cl)nc3ccccc23)c1 | 0.6 | soluble | 1 | 1.7 |
| O=[N+]([O-])c1cccc(COc2nc(C(Cl)(Cl)Cl)nc3ccccc23)c1 | 13.6 | soluble | 29.9 | 2.2 |
| C#CC(Oc1nc(C(Cl)(Cl)Cl)nc2ccccc12)c1ccccc1 (configuration not stated) | 10.2 | soluble | 24.6 | 2.4 |
| Fc1c(F)c(F)c(Oc2nc(C(Cl)(Cl)Cl)nc3ccccc23)c(F)c1F | 9.9 | soluble | 43.7 | 4.4 |
| ClC(Cl)(Cl)c1nc(OCc2ccccc2)c2ccccc2n1 | 21.9 | soluble | 43.8 | 2 |
| O=[N+]([O-])c1ccccc1COc1nc(C(Cl)(Cl)Cl)nc2ccccc12 | >4.3 | Insoluble | > 10 | 2.3 |
| CC(=O)c1ccc(Oc2nc(C(Cl)(Cl)Cl)nc3ccccc23)cc1 | 21.5 | soluble | 49.5 | 2.3 |
| O=[N+]([O-])c1ccc(/C=C/COc2nc(C(Cl)(Cl)Cl)nc3ccccc23)cc1 | 12 | soluble | 31.2 | 2.6 |
| O=[N+]([O-])c1cc2c(cc1COc1nc(C(Cl)(Cl)Cl)nc3ccccc13)OCO2 | 9.3 | soluble | 28.7 | 3.1 |
| ClC(Cl)(Cl)c1nc(Oc2ccc(Br)cc2)c2ccccc2n1 | 25 | soluble | 45 | 1.8 |
| CC(Oc1nc(C(Cl)(Cl)Cl)nc2ccccc12)c1ccc(Cl)cc1 (configuration not stated) | 7.2 | soluble | 25.1 | 3.5 |
| N#CC(Oc1nc(C(Cl)(Cl)Cl)nc2ccccc12)c1ccccc1 (configuration not stated) | 17.1 | soluble | 25.7 | 1.5 |
| CC(Oc1nc(C(Cl)(Cl)Cl)nc2ccccc12)c1ccccc1 (configuration not stated) | 12.1 | soluble | 39.9 | 3.3 |
| CC(Oc1nc(C(Cl)(Cl)Cl)nc2ccccc12)c1ccc(Cl)cc1Cl (configuration not stated) | 7.2 | soluble | 30.2 | 4.2 |
| COc1cc(C=O)cc([N+](=O)[O-])c1Oc1nc(C(Cl)(Cl)Cl)nc2ccccc12 | <5.7 | soluble | 57 | > 10 |
| C[C@H]1c2cccc(O)c2C(=O)C2=C(O)[C@]3(O)C(=O)C(C(N)=O)=C(O)[C@@H](N(C)C)[C@@H]3[C@@H](O)[C@@H]21.O [DOXYCYCLINE] | 3.3 |  |  |  |
